Data: ChEMBL document CHEMBL1157101, “A series of alpha-heterocyclic carboxaldehyde thiosemicarbazones inhibit topoisomerase IIalpha catalytic activity” (J Med Chem, 2010)
The source made the active and inactive calls. The calls are words filed in the database; no cut-off is given here.

Tests used:
[1] = test system: A-375; experiment: Antiproliferative activity against human A375 cells after 72 hrs by sulforhodamine B assay; format: functional, cell-based; details: A-375, 72 h
Outline: (§1)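 Cells seeded and exposed in triplicate to graded compound concentrations for 72 h. Suspension cells read by MTT conversion to coloured product; adherent cells read by sulforhodamine B. IC50 (50% growth inhibition versus untreated control) derived by the Logit method.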

[2] = Antiproliferative activity against human KB/VCR cells after 72 hrs by sulforhodamine B assay; format: functional, cell-based; outline: as §1
[3] = molecular target: T1, DNA topoisomerase 2-alpha (Homo sapiens, UniProt P11388); experiment: Inhibition of human topoisomerase 2alpha binding to pBR322 DNA binding by electrophoretic mobility shift assay
Outline: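 Electrophoretic mobility shift assay. 0.2 μg supercoiled pBR322 with 200 nM human Topo IIα, ± compound, 10 min at 37 °C. Separated 90 min on 1% agarose containing 0.5 μg/mL ethidium bromide in TAE.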

[4] = molecular target: T1, DNA topoisomerase 2-alpha; experiment: Inhibition of topoisomerase-2 alpha in human HT-29 cells assessed as reversal of etoposide-mediated DNA double strand break measured as phosphorylated histone2A level at 30 uM by immunostaining; format: cell-based
[5] = molecular target: T1, DNA topoisomerase 2-alpha; experiment: Inhibition of topoisomerase-2 alpha in human HL60/MX2 cells assessed as antagonization of enzyme-DNA cleavage complex at 100 uM; format: cell-based
[6] = test system: KB; experiment: Antiproliferative activity against human KB cells after 72 hrs by sulforhodamine B assay; format: functional, cell-based; outline: as §1
[7] = test system: HT-29; experiment: Cell cycle arrest in nocodazole pretreated human HT-29 cells assessed as accumulation at M phase at 1 uM after 24 hrs; format: functional, cell-based
Outline: (§2)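 HT-29 cells stained with propidium iodide; cell-cycle distribution determined by flow cytometry.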

[8] = test system: Mus musculus; experiment: Toxicity in Kunming mouse bearing mouse S180 cells assessed as change in body weight at 12.5 mg/kg/day, ip for 7 days (reference value: 17.9 g); format: organism-based, CCRF S-180; design: route intraperitoneal; details: in vivo, 168 h
Outline: (§3)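 Female Kunming mice, 7 weeks old and 18-22 g, were inoculated sc in the right armpit with S-180 sarcoma. From the next day they received ip injections at the stated daily dose for 7 days, alongside a normal-saline control group. Body weight was recorded at the start and at the end of treatment.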

[9] = test system: HL-60; experiment: Antiproliferative activity against human HL60 cells after 72 hrs by sulforhodamine B assay; format: functional, cell-based; details: HL-60, 72 h, in the assay text read “MTT assay” for “sulforhodamine B assay”; outline: as §1
[10] = test system: U-937; experiment: Antiproliferative activity against human U937 cells after 72 hrs by sulforhodamine B assay; format: functional, cell-based; details: U-937, 72 h; outline: as §1
[11] = molecular target: T1, DNA topoisomerase 2-alpha; experiment: Inhibition of topoisomerase-2 alpha in human HT-29 cells assessed as reversal of etoposide-mediated DNA double strand break measured as phosphorylated histone2A level at 1 uM by immunostaining; format: cell-based
[12] = molecular target: T1, DNA topoisomerase 2-alpha; experiment: Inhibition of topoisomerase-2 alpha in human HL60/MX2 cells assessed as antagonization of etoposide-mediated enzyme-DNA cleavage complex at 100 uM; format: cell-based
[13] = test system: NCI-H23; experiment: Antiproliferative activity against human NCI-H23 cells after 72 hrs by sulforhodamine B assay; format: functional, cell-based; details: NCI-H23, 72 h; outline: as §1
[14] = test system: HT-29; experiment: Cell cycle arrest in human HT-29 cells pretreated with aphidicolin for 1 hr assessed as accumulation at G1/S phase after 24 hrs by flow cytometry in presence of nocdazole; format: functional, cell-based; outline: as §2
[15] = Antiproliferative activity against human K562/A02 cells after 72 hrs by sulforhodamine B assay; format: functional, cell-based; details: K562/A02, 72 h, in the assay text read “MTT assay” for “sulforhodamine B assay”; outline: as §1
[16] = molecular target: T1, DNA topoisomerase 2-alpha; experiment: Inhibition of human topoisomerase 2alpha-mediated relaxation of pBR322 at 25 uM
[17] = molecular target: T2, DNA topoisomerase 1 (Homo sapiens) (UniProt P11387); experiment: Inhibition of human topoisomerase 1-mediated relaxation of pBR322 up to 125 uM
T2 sequence (whole entry): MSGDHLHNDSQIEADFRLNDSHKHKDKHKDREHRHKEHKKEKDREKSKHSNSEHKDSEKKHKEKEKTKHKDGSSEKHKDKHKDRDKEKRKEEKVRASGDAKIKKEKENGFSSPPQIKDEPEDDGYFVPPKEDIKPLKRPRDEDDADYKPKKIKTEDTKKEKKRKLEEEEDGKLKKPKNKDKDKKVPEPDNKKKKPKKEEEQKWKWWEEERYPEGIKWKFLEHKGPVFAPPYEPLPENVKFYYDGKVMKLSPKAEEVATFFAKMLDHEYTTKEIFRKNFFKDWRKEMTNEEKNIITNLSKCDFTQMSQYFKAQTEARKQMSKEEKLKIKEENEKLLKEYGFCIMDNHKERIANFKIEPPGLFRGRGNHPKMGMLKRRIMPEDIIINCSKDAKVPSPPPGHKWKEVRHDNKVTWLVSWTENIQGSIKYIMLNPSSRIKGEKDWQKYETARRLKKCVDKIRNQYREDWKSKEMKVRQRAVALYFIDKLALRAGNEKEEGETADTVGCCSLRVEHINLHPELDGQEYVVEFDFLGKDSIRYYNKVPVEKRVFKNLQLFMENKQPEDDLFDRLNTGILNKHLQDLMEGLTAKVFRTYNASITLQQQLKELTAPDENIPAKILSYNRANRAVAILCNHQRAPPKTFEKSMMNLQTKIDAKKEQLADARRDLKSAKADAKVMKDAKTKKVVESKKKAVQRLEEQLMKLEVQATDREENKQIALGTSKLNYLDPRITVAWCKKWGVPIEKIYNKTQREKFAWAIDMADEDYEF

[18] = test system: HL60/MX2; experiment: Cytotoxicity against human HL60/MX2 cells; format: functional, cell-based
[19] = test system: CCRF S-180; experiment: Antitumor activity against mouse S180 cells transplanted in Kunming mouse assessed as inhibition of tumor growth at 25 mg/kg/day, ip for 7 days; format: functional; details: CCRF S-180, ip, 168 h, route intraperitoneal
Outline: (§4)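 Female Kunming mice, 7 weeks old, 18-22 g, inoculated sc in the right armpit with S-180 sarcoma. Dosing began the next day, ip daily for 7 days; normal saline given iv as control. Tumours excised and weighed after treatment. Inhibitory rate (%) = (mean control tumour weight − mean treated tumour weight)/mean control tumour weight × 100.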

[20] = test system: Mus musculus; experiment: Toxicity in Kunming mouse bearing mouse S180 cells assessed as change in body weight at 50 mg/kg/day, ip for 7 days (reference value: 17.9 g); format: organism-based, CCRF S-180; design: route intraperitoneal; details: in vivo, 168 h; outline: as §3
[21] = test system: CCRF S-180; experiment: Antitumor activity against mouse S180 cells transplanted in Kunming mouse assessed as inhibition of tumor growth at 50 mg/kg/day, ip for 7 days; format: functional; details: CCRF S-180, ip, 168 h, route intraperitoneal; outline: as §4
[22] = molecular target: T1, DNA topoisomerase 2-alpha; experiment: Inhibition of human topoisomerase 2alpha ATPase domain assessed as ATP hydrolysis
Outline: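 NADH-coupled ATPase assay at 37 °C in 100 μL. Contains 2 μg Topo IIα ATPase domain (or 18 nM Topo IIα), 0.2 μg pBR322, 1 mM ATP, 2 mM PEP, 0.16 mM NADH, 5 U pyruvate kinase and 8 U lactate dehydrogenase.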

[23] = test system: MDA-MB-231; experiment: Antiproliferative activity against human MDA-MB-231 cells after 72 hrs by sulforhodamine B assay; format: functional, cell-based; details: MDA-MB-231, 72 h; outline: as §1
[24] = test system: Mus musculus; experiment: Toxicity in Kunming mouse bearing mouse S180 cells assessed as change in body weight at 25 mg/kg/day, ip for 7 days (reference value: 17.9 g); format: organism-based, CCRF S-180; design: route intraperitoneal; details: in vivo, 168 h; outline: as §3
[25] = molecular target: T1, DNA topoisomerase 2-alpha; experiment: Inhibition of human topoisomerase 2alpha-mediated relaxation of pBR322
[26] = molecular target: T1, DNA topoisomerase 2-alpha; experiment: Inhibition of human topoisomerase 2 alpha-mediated decatenation of kDNA at 100 uM after 15 mins

T1 sequence (P11388 whole entry): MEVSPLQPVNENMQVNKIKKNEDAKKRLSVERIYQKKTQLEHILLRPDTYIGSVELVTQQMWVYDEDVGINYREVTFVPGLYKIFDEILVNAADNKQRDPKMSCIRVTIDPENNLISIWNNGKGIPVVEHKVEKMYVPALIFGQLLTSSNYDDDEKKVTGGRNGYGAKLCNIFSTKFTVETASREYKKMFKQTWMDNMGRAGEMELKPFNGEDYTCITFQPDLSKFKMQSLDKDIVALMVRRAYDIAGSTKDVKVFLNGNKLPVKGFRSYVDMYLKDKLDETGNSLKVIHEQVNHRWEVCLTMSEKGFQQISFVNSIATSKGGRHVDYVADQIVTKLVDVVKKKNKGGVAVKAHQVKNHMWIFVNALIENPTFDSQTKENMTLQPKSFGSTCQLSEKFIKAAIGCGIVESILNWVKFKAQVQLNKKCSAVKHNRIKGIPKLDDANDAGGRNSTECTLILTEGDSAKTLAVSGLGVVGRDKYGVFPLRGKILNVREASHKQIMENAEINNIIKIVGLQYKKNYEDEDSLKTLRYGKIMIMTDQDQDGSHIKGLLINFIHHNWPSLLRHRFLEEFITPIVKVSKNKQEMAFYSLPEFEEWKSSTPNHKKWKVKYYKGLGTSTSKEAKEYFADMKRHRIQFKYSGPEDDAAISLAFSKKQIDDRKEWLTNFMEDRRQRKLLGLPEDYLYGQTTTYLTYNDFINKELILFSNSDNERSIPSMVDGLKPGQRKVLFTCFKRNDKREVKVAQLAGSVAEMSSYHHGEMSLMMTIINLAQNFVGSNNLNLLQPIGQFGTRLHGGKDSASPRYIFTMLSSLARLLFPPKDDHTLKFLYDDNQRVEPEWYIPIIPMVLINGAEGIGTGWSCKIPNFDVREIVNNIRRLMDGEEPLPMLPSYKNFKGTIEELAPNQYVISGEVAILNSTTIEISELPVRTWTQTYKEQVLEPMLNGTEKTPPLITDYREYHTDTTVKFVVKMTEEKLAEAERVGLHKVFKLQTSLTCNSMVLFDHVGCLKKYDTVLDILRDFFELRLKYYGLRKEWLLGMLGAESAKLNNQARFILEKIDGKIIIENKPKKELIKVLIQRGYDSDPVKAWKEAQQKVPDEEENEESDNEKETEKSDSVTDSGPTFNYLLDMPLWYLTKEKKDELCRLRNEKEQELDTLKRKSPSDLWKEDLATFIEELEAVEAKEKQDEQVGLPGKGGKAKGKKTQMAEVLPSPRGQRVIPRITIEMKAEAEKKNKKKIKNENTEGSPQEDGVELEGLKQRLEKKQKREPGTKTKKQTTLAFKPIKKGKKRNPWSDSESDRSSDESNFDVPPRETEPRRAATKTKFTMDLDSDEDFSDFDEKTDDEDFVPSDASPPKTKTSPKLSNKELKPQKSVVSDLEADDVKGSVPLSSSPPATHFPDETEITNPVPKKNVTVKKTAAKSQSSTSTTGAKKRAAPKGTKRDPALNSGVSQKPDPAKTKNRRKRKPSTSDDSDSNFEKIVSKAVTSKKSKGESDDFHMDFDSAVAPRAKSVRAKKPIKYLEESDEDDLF

IC50 [1]: 0.02 µM
inhibition [3]: inactive
inhibition [4]: Active
inhibition [5]: inactive
IC50 [6]: 0.77 µM
IC50 [9]: 0.05 µM
IC50 [10]: 0.03 µM
inhibition [11]: Active
inhibition [12]: Active
IC50 [13]: 0.08 µM
inhibition [16]: inactive
inhibition [17]: inactive
inhibition [22]: Dose-dependent effect
IC50 [23]: 0.02 µM
inhibition [25]: Dose-dependent effect
inhibition (active/not active) [26]: Active
Compound: CN(C)C(=S)N/N=C/c1ccc2ccccc2n1
IC50 [2]: 0.3 µM
Activity [7]: Active
Activity [8]: 29 g
Activity [14]: inactive
IC50 [15]: 0.06 µM
Activity [18]: Active
inhibition in vivo at 25 mg/kg/day [19]: 35.8%
Activity [20]: 20 g
inhibition in vivo at 50 mg/kg/day [21]: 76.7%
Activity [24]: 23.9 g
